Laboratory results taken from ChEMBL document CHEMBL1152585, “Identification of small molecule regulators of the nuclear receptor HNF4alpha based on naphthofuran scaffolds” (Bioorg Med Chem, 2009).
pEC50, pIC50: −log10 of the molar value. The source made the active and inactive calls. The rule behind the calls is not given here.

Columns and labels:
[1] = target: T1, Hepatocyte nuclear factor 4-alpha (Homo sapiens, UniProt P41235); test: Agonist activity at human full length HNF4alpha nuclear receptor expressed in human HepG2/C3A cells co-transfected with LexADBD assessed as increase in transcriptional activity after 16 hrs by beta-galactosidase one hybrid assay; assay type: functional, cell-based
T1 sequence (P41235 whole entry): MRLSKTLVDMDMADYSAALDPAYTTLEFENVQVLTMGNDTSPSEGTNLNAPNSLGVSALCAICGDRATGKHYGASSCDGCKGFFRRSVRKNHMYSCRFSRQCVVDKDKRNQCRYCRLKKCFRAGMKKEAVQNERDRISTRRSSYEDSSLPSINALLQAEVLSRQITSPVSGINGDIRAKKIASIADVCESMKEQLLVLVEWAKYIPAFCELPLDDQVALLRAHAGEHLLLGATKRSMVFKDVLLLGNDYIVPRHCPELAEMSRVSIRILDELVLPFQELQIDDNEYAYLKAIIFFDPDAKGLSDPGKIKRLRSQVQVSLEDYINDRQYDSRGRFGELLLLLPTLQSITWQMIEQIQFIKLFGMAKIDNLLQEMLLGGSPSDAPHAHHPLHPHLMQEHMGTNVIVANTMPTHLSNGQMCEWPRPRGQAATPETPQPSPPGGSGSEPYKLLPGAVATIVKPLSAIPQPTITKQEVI
Procedure, shortened: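 Yeast one-hybrid with LexA DNA-binding domain fusions of HNF4α (full length, AF-1-deleted, or LBD lacking F domain). Increasing compound concentrations applied to yeast for 16 h, then β-galactosidase assay. EC50 taken from the dose–response curves.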

[2] = target: T2, Hepatocyte nuclear factor 4-alpha (Homo sapiens) (UniProt P41235); test: Agonist activity at human full length HNF4alpha nuclear receptor expressed in human HepG2/C3A cells co-transfected with LexADBD assessed as increase in transcriptional activity at 9.3 uM by beta-galactosidase one hybrid assay relative to control; assay type: functional, cell-based
T2 sequence (whole entry): T1 sequence (P41235 whole entry)

[3] = test system: HepG2/C3A; test: Enhancement of beta-galactosidase activity in human HepG2/C3A cells transfected with Gal4 assessed as increase in transcriptional activity after 16 hrs; assay type: functional, cell-based
[4] = test system: HepG2/C3A; test: Enhancement of beta-galactosidase activity in human HepG2/C3A cells transfected with estrogen receptor assessed as increase in transcriptional activity after 16 hrs; assay type: functional, cell-based
[5] = test system: HepG2/C3A; test: Enhancement of beta-galactosidase activity in human HepG2/C3A cells transfected with LexACOUP-TFII assessed as increase in transcriptional activity after 16 hrs; assay type: functional, cell-based
[6] = Cytotoxicity against human HepG2/C3A cells after 48 hrs by MTT assay; assay type: functional, cell-based
[7] = target: T2, Hepatocyte nuclear factor 4-alpha (Homo sapiens); test: Stabilization of thermal denaturation-induced conformational change in human HNF4alpha nuclear receptor ligand binding domain assessed as change in transition temperature by thermofluor assay
Procedure, shortened: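 Human HNF4α LBD (aa 133–368), 6xHis-tagged, expressed in E. coli, purified under denaturing conditions, renatured and TEV-cleaved (apo). Protein at 0.3 mg/mL in 20 mM Tris-Cl pH 8.0, 100 mM NaCl, with 3× molar excess test compound and SYPRO Orange (20× working). Heated 20–90 °C at 1 °C/min. ΔTm = Tm − T0 against a water control; means of 3–6 independent experiments ± SE.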

[8] = target: T2, Hepatocyte nuclear factor 4-alpha (Homo sapiens); test: Agonist activity at human full length HNF4alpha nuclear receptor expressed in human HepG2/C3A cells co-transfected with LexADBD assessed as increase in transcriptional activity at 6.2 uM by beta-galactosidase one hybrid assay relative to control; assay type: functional, cell-based
[9] = target: T2, Hepatocyte nuclear factor 4-alpha (Homo sapiens); test: Agonist activity at human full length HNF4alpha nuclear receptor expressed in human HepG2/C3A cells co-transfected with LexADBD assessed as increase in transcriptional activity at 100 uM by beta-galactosidase one hybrid assay relative to control; assay type: functional, cell-based
[10] = target: T2, Hepatocyte nuclear factor 4-alpha (Homo sapiens); test: Agonist activity at human full length HNF4alpha nuclear receptor expressed in human HepG2/C3A cells co-transfected with LexADBD assessed as increase in transcriptional activity at 12.5 uM by beta-galactosidase one hybrid assay relative to control; assay type: functional, cell-based
[11] = target: T2, Hepatocyte nuclear factor 4-alpha (Homo sapiens); test: Activation of HNFalpha transcriptional activity in human […] cells transfected with ApoB-luc assessed as activation of luciferase reporter gene after 24 hrs; assay type: cell-based
Procedure, shortened: (§1)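 HepG2C3A cells seeded at 6 × 10⁴/well in DMEM, transfected 24 h later (JetPEI) with 800 ng total DNA: 250 ng ApoB-Luc or ApoCIII-Luc reporter, 250 ng β-galactosidase plasmid, HNF4α expression vector. Treated 24 h (DMSO 0.5% control). Luciferase read in lysate supernatant and normalised to β-gal (4-MUG fluorescence, ex 365/em 450 nm). Fold induction vs DMSO. At least three independent experiments, in triplicate.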

[12] = target: T2, Hepatocyte nuclear factor 4-alpha (Homo sapiens); test: Agonist activity at human full length HNF4alpha nuclear receptor expressed in human HepG2/C3A cells co-transfected with LexADBD assessed as increase in transcriptional activity at 18.7 uM by beta-galactosidase one hybrid assay relative to control; assay type: functional, cell-based
[13] = target: T2, Hepatocyte nuclear factor 4-alpha (Homo sapiens); test: Activation of HNFalpha transcriptional activity in human […] cells transfected with ApoCIII-luc assessed as activation of luciferase reporter gene after 24 hrs; assay type: cell-based; procedure, shortened: as §1
[14] = target: T2, Hepatocyte nuclear factor 4-alpha (Homo sapiens); test: Agonist activity at human HNF4alpha7 nuclear receptor LBDdetaF expressed in human HepG2/C3A cells co-transfected with LexADBD assessed as increase in transcriptional activity after 16 hrs by beta-galactosidase one hybrid assay; assay type: functional, cell-based
[15] = target: T2, Hepatocyte nuclear factor 4-alpha (Homo sapiens); test: Agonist activity at AF1 deleted human HNF4alpha7 nuclear receptor expressed in human HepG2/C3A cells co-transfected with LexADBD assessed as increase in transcriptional activity after 16 hrs by beta-galactosidase one hybrid assay; assay type: functional, cell-based

COc1cc2ccccc2c2cc([N+](=O)[O-])oc12
pEC50 [1]: 5.83
fold change (FC) [2]: 6.6
Activity [3]: inactive
Activity [4]: inactive
Activity [5]: inactive
pIC50 [6]: 5.36

O=[N+]([O-])c1cc2c(ccc3cc(O)ccc32)o1
pEC50 [1]: 5.71
ΔTm [7]: 0.84 °C
fold change (FC) [8]: 11.1
pIC50 [6]: 5.30

NC(=O)c1cc2c(ccc3ccccc32)o1
pEC50 [1]: < 4.00
pIC50 [6]: < 5.30
fold change (FC) [9]: 2

O=[N+]([O-])c1oc2ccc3ccccc3c2c1CCO
pEC50 [1]: 5.91
fold change (FC) [10]: 4.58
pIC50 [6]: 5.69

COc1ccc2ccc3oc([N+](=O)[O-])cc3c2c1
pEC50 [1]: 5.63
fold change (FC) [2]: 7.97
pIC50 [6]: 5.64

O=[N+]([O-])c1cc2c(ccc3ccccc32)o1
pEC50 [1]: 5.68
fold change (FC) [10]: 4.46
pIC50 [6]: 5.60

Cc1c([N+](=O)[O-])oc2ccc3ccccc3c12
pEC50 [1]: 5.89
Activity [11]: Dose-dependent effect
fold change (FC) [12]: 5.51
Activity [13]: Dose-dependent effect
pIC50 [6]: < 5.30

COc1ccc2c(ccc3oc([N+](=O)[O-])cc32)c1
pEC50 [1]: 5.59
fold change (FC) [2]: 8.05
Activity [14]: inactive
pIC50 [6]: 5.65
Activity [15]: inactive
